Active and inactive are the calls of the source. The rule behind the calls is not given here.
Key:
[1] = target: Receptor tyrosine-protein kinase erbB-2 (Homo sapiens) (UniProt P04626); assay: Inhibition of human recombinant GST-tagged HER2 (catalytic domain 676 to end residues) autophosphorylation expressed in baculovirus infected Sf9 cells using poly( Glu, Tyr) 4:1 as substrate at 10 uM incubated for 60 mins by ELISA relative to control
In short: (§1)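 Wells coated with poly-Glu,Tyr (4:1), 20 µg/well overnight at 4 °C, then blocked with 5% BSA. GST-HER2 added at 200 ng/mL final in HEPES/NaCl/NaVO₄/BSA buffer. Reaction started with ATP spanning Km plus 10 mM MnCl₂ final, run 60 min at 37 °C, stopped with EDTA. Phosphotyrosine detected with HRP anti-pTyr and ABTS at 405 nm; triplicate.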

[2] = target: Receptor tyrosine-protein kinase erbB-2 (Homo sapiens) (UniProt P04626); assay: Inhibition of human recombinant GST-tagged HER2 (catalytic domain 676 to end residues) autophosphorylation expressed in baculovirus infected Sf9 cells using poly( Glu, Tyr) 4:1 as substrate at 1 uM incubated for 60 mins by ELISA relative to control; in short: as §1
[3] = target: Receptor tyrosine-protein kinase erbB-2 (Homo sapiens) (UniProt P04626); assay: Inhibition of HER2 autophosphorylation in human HCC1954 cells overexpressing HER2 at 0.02 to 2 uM incubated for 1 hr by Western blot analysis; format: cell-based
In short: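 HCC-1954 cells at 60-70% confluence exposed to 0.02 and 2 μM compound for 1 h, then lysed in RIPA with protease inhibitors. About 10 µg protein separated by SDS-PAGE and blotted to PVDF. Phospho- and total HER2 antibodies at 1:1000, HRP secondaries, ECL read-out; β-actin used for normalization.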

A549 [4] = assay: Antiproliferative activity against human A549 cells overexpressing EGFR assessed as reduction in cell viability incubated for 72 hrs by MTT assay; format: functional, cell-based; settings: A549, 72 h
In short: (§2)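 Cells seeded at 5×10^3/well in complete medium (DMEM or RPMI, 10% FBS) and left 24 h at 37 °C, 5% CO2. Compounds added at 0.5–150 μM for 72 h. MTT (0.3 mg/mL in PBS) applied for 3 h, formazan dissolved in DMSO, OD read at 570 nm against 650 nm reference. IC50 from four-parameter logistic fit; three experiments in triplicate.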

NCI-H1975 = assay: Antiproliferative activity against human NCI-H1975 cells assessed as reduction in cell viability incubated for 72 hrs by MTT assay; format: functional, cell-based; settings: NCI-H1975, 72 h; in short: as §2
HCC1954 [5] = assay: Antiproliferative activity against human HCC1954 cells overexpressing HER2 assessed as reduction in cell viability incubated for 72 hrs by MTT assay; format: functional, cell-based; settings: HCC1954, 72 h; in short: as §2
MCF7 = assay: Antiproliferative activity against human MCF7 cells assessed as reduction in cell viability incubated for 72 hrs by MTT assay; format: functional, cell-based; settings: MCF7, 72 h; in short: as §2
[6] = Drug uptake in human A549 cells overexpressing EGFR at 1 uM measured after 48 hrs by LC-MS/MS analysis; format: ADME, cell-based; settings: a549, 48 h
In short: (§3)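 A549 cells plated at 1.5×10^5 cells/well and exposed to 1 µM compound for 1, 4, 8, 24 and 48 h. Cells washed twice with ice-cold PBS, then lysed. Intracellular amount measured by LC-MS/MS against standard curves with a stable internal standard.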

[7] = Cmax in C57BL/6N mouse at 34 micromol/kg, po measured upto 24 hrs by LC-MS/MS analysis; format: ADME, organism-based; parameters: route oral; settings: in vivo, 34 µmol/kg
In short: (§4)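 Male C57BL/6N mice, 10-12 weeks old, n = 5 per group, fasted overnight, single oral gavage dose in 0.5% carboxymethyl cellulose: 0.1% Tween 80 in water. Serial tail bleeds of 10 μL at 0.25, 0.5, 1, 2, 4, 6, 8 and 24 h into 0.1 M citric acid pH 4.5, stored at -80 °C. Samples processed by protein precipitation and evaporation, then quantified in blood by LC-MS/MS.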

[8] = Tmax in C57BL/6N mouse at 34 micromol/kg, po measured upto 24 hrs by LC-MS/MS analysis; format: ADME, organism-based; settings: in vivo, 34 µmol/kg; in short: as §4
[9] = AUC (0 to 24 hrs) in C57BL/6N mouse at 34 micromol/kg, po measured upto 24 hrs by LC-MS/MS analysis; format: ADME, organism-based; parameters: time < 24 hr, route oral; settings: in vivo, 34 µmol/kg; in short: as §4
A549 [10] = assay: Antitumor activity against human A549 cells overexpressing EGFR xenografted in NOD/SCID mouse assessed as tumor volume at 86 micromol/kg, po administered once daily for 27 days measured at day 27 at 2 hrs after last administered dose (reference value: 1869 +/- 134 mm3); format: functional
In short: (§5)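 NOD/SCID mice (n=4 per group, 2 male, 2 female) injected in each flank with 5×10⁶ A549 cells in DMEM, 10% FBS. Daily oral dosing started at about 150–160 mm³ tumors; vehicle 0.5% carboxymethyl cellulose: 0.1% Tween 80 in water. Caliper measurements every three days, V = π×D×d²/6. Body weight and signs of discomfort monitored. Study ended day 27, 2 h post last dose.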

[11] = Drug concentration in NOD/SCID mouse blood xenografted with human A549 cells overexpressing EGFR at 86 micromol/kg, po administered once daily for 27 days and measured at day 27 at 2 hrs after last administered dose by LC-MS/MS analysis; format: ADME, organism-based; settings: 86 µmol/kg, read-out: Ct
In short: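 A549 xenografts in NOD/SCID mice dosed orally once daily for 27 days, vehicle 0.5% carboxymethyl cellulose: 0.1% Tween 80 in water. Blood collected 2 h after the final dose on day 27, with animals euthanized under isoflurane. Drug level quantified by LC-MS/MS.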

[12] = AUC (1 to 48 hrs) in human A549 cells overexpressing EGFR at 1 uM measured per 0.1 million cells by LC-MS/MS analysis; settings: a549, 48 h
[13] = target: Epidermal growth factor receptor (Homo sapiens) (UniProt P00533); assay: Inhibition of EGFR autophosphorylation in human A549 cells overexpressing EGFR at 1 to 10 uM treated with compound for 10 mins prior to EGF stimulation for 10 mins by Western blot analysis; format: cell-based
In short: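 A549 cells grown to 60-70% confluence, then serum-starved 24 h. Exposed to compound for 10 min, then stimulated with 100 ng/mL EGF for 10 min at 37 °C and lysed in RIPA with protease inhibitors. About 10 µg protein run on SDS-PAGE, blotted to PVDF. Phospho- and total EGFR probed at 1:1000, HRP secondaries, ECL detection; β-actin for normalization.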

A549 [14] = assay: Antiproliferative activity against human A549 cells overexpressing EGFR assessed as reduction in cell viability at 1 to 60 uM incubated for 72 hrs by MTT assay; format: functional, cell-based
HCC1954 [15] = assay: Antiproliferative activity against human HCC1954 cells overexpressing HER2 assessed as reduction in cell viability at 1 to 60 uM incubated for 72 hrs by MTT assay; format: functional, cell-based
[16] = Toxicity in NOD/SCID mouse xenografted with human A549 cells overexpressing EGFR assessed as changes in body weight at 86 micromol/kg, po administered once daily for 27 days; format: organism-based; settings: in vivo, 648 h; in short: as §5
[17] = Drug uptake in human A549 cells overexpressing EGFR at 1 uM measured after 24 hrs by LC-MS/MS analysis; format: ADME, cell-based; settings: a549, 24 h; in short: as §3

Receptor tyrosine-protein kinase erbB-2 (Homo sapiens), sequence (P04626 whole entry, the tested form may be a part): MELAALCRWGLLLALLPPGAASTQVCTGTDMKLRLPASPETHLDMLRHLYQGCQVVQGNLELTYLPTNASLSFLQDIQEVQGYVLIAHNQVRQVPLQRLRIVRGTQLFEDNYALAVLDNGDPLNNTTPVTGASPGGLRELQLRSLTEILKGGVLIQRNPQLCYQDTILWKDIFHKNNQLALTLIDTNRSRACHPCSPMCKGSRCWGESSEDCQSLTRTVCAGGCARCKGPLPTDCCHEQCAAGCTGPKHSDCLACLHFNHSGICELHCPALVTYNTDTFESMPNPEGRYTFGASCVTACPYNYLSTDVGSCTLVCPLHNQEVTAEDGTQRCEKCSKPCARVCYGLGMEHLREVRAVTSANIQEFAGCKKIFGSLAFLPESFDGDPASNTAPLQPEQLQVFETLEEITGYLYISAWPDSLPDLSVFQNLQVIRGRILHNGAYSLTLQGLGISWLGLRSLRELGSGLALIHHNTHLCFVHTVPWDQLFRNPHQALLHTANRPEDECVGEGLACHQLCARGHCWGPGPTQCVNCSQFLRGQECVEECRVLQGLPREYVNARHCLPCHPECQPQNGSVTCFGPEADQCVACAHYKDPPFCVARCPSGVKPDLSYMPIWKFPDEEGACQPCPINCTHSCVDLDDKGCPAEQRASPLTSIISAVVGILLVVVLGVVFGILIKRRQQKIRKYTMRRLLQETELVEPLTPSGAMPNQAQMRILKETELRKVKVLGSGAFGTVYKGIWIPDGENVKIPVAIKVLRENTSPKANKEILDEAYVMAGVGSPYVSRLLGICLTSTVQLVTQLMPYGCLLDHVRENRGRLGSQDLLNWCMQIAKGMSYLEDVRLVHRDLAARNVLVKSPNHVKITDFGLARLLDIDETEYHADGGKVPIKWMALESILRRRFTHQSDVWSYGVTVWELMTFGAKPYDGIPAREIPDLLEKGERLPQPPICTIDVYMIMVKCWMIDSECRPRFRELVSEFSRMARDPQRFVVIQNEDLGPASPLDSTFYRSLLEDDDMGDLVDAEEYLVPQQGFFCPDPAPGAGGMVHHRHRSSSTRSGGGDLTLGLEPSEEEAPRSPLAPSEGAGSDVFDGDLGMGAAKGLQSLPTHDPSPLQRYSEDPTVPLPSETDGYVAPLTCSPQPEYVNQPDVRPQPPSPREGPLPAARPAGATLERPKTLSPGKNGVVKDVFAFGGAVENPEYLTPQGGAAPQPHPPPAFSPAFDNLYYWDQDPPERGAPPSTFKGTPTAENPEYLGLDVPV
Epidermal growth factor receptor (Homo sapiens), sequence (P00533 whole entry): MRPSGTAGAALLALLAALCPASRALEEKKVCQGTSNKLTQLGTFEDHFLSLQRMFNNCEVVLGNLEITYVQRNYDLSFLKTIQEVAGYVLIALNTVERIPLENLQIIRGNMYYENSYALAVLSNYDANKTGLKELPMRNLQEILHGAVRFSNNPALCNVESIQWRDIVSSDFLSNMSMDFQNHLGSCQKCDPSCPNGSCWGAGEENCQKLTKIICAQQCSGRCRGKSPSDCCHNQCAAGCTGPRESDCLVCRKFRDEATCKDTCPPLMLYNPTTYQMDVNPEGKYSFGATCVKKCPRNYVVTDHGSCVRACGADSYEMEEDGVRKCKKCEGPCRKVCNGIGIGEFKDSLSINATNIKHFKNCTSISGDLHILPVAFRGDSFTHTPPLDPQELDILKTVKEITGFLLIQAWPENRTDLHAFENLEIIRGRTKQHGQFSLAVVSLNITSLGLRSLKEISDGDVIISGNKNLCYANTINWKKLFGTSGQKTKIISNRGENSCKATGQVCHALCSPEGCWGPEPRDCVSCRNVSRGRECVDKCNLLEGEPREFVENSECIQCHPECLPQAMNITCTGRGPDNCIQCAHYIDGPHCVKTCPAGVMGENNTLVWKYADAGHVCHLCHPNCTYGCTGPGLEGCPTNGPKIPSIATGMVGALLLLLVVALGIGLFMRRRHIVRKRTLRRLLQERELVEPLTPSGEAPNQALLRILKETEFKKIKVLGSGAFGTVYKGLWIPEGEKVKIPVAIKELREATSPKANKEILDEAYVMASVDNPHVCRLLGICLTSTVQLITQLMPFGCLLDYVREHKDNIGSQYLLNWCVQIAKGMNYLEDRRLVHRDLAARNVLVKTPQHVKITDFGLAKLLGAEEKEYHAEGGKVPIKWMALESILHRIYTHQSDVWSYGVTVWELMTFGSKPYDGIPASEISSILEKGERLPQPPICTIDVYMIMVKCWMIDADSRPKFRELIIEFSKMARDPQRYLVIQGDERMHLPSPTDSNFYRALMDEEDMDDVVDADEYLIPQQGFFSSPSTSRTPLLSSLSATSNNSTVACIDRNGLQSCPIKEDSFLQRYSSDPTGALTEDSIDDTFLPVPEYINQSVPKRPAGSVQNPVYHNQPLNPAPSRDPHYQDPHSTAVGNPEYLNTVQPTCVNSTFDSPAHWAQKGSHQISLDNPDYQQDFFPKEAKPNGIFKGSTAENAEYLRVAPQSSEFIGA

| Compound | inhibition [1] [%] | inhibition [2] [%] | inhibition [3] | IC50 (A549 [4]) [µM] | IC50 (NCI-H1975) [µM] | IC50 (HCC1954 [5]) [µM] | IC50 (MCF7) [µM] | Drug uptake [6] | Cmax [7] [nM] | Tmax [8] [h] | AUC(0-t) at 24 h [9] [µM·h] | Activity (A549 [10]) [mm3] | concentration at 2 h [11] [nM] | AUC [12] [nmol/100.000 cells x h] | inhibition [13] | inhibition (A549 [14]) | inhibition (HCC1954 [15]) | Activity [16] | Drug uptake [17] |
| --- | --- | --- | --- | --- | --- | --- | --- | --- | --- | --- | --- | --- | --- | --- | --- | --- | --- | --- | --- |
| CS(=O)(=O)CCNCc1ccc(-c2ccc3ncnc(Nc4ccc(OCc5cccc(F)c5)c(Cl)c4)c3c2)o1 [LAPATINIB] | 97 | 86 | Active | 11 | 9 | 5 | 95 | 0.02 nmol/100,000 cells | 1470 | 2 | 6.7 | 1338 | 2810 | 1.06 |  |  |  |  |  |
| CS(=O)(=O)CCNCc1ccc(-c2nc3c(Nc4ccc(OCc5cccc(F)c5)c(Cl)c4)ccnc3[nH]2)o1 | 46 | 33 | Active |  |  |  |  |  |  |  |  |  |  |  | Active | inactive | inactive |  |  |
| Fc1cccc(COc2ccc(Nc3nccc4[nH]c(-c5ccco5)nc34)cc2Cl)c1 | 86 | 82 |  |  |  |  |  |  |  |  |  |  |  |  |  | inactive | inactive |  |  |
| Fc1cccc(COc2ccc(Nc3ncc(F)c4[nH]c(-c5ccco5)nc34)cc2Cl)c1 | 79 | 10 |  |  |  |  |  |  |  |  |  |  |  |  |  |  |  |  |  |
| CS(=O)(=O)CCNCc1ccc(-c2nc3c(Nc4ccc(OCc5cccc(F)c5)c(Cl)c4)ncc(F)c3[nH]2)o1 | 13 | 0 | Active |  |  |  |  |  |  |  |  |  |  |  |  |  |  |  |  |
| Fc1cccc(COc2ccc(Nc3ncnc4[nH]c(-c5ccco5)nc34)cc2Cl)c1 | 86 | 51 | Active |  |  |  |  |  |  |  |  |  |  |  |  | Active | Active |  |  |
| CS(=O)(=O)CCNCc1ccc(-c2nc3c(Nc4ccc(OCc5cccc(F)c5)c(Cl)c4)nccc3[nH]2)o1 | 34 | 25 | Active |  |  |  |  |  |  |  |  |  |  |  | Active |  |  |  |  |
| CS(=O)(=O)CCNCc1ccc(-c2nc3c(Nc4ccc(OCc5cccc(F)c5)c(Cl)c4)ncnc3[nH]2)o1 | 32 | 28 |  | 33 | 30 | 14 | 105 | 0.01 nmol/100,000 cells | 70 | 2 | 0.87 |  |  | 0.35 | Active | Active | Active |  |  |
| Fc1cccc(COc2ccc(Nc3ccnc4[nH]c(-c5ccco5)nc34)cc2Cl)c1 | 58 | 24 |  | 3 | 10 | 9 | 126 | 0.04 nmol/100,000 cells | 300 | 2 | 2.1 | 1311 | 640 | 1.5 | Active | Active | Active | Non-Toxic | Active |
